In ChEMBL document CHEMBL3085655, “4β-Methyl-5-(3-hydroxyphenyl)morphan opioid agonist and partial agonist derived from a 4β-methyl-5-(3-hydroxyphenyl)morphan pure antagonist” (J Med Chem, 2013):

Assays:
Mu-type opioid receptor [1] = target: T1, Mu-type opioid receptor (Homo sapiens, UniProt P35372); assay: Agonist activity at human mu opioid receptor expressed in CHO cells by [35S]GTPgammaS binding assay relative to DAMGO; assay type: functional, cell-based
Summary of the method: (§1)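 Membranes from CHO cells over-expressing the human receptor. Stimulated [35S]GTPγS binding measured with eight concentrations chosen to define both asymptotes of the concentration-response curve. EC50 and Emax calculated. Emax expressed as a percentage of the Emax of the standard agonist on the same plate: DAMGO (mu), DPDPE (delta), U50,488 (kappa). Mean ± SE of at least three experiments.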

Mu-type opioid receptor [2] = target: T1, Mu-type opioid receptor; assay: Agonist activity at human mu opioid receptor expressed in CHO cells by [35S]GTPgammaS binding assay; assay type: functional, cell-based; summary of the method: as §1
[3] = target: T2, Delta-type opioid receptor (Homo sapiens, UniProt P41143); assay: Intrinsic agonist activity at human delta opioid receptor expressed in CHO cells by [35S]GTPgammaS binding assay; assay type: functional, cell-based
[4] = target: T3, Kappa-type opioid receptor (Homo sapiens, UniProt P41145); assay: Antagonist activity at human kappa opioid receptor expressed in CHO cells by [35S]GTPgammaS binding assay; assay type: functional, cell-based
Summary of the method: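 Inhibition of [35S]GTPγS binding stimulated by the selective agonist in CHO cells over-expressing the human receptor. Agonists were DPDPE (delta) and U69,593 (kappa). Agonist dose-response curves run with and without a single concentration of test compound. Ke = [L]/(DR−1), where DR is the ratio of agonist EC50 with and without test compound. Mean ± SE of at least three experiments.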

Mu-type opioid receptor [5] = target: T1, Mu-type opioid receptor; assay: Displacement of [3H]DAMGO from human mu opioid receptor expressed in CHO cells; assay type: cell-based
Summary of the method: (§2)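 Competition radioligand binding at the human receptors, run at the Psychoactive Drug Screening Program. Radioligands were [3H]DAMGO (MOR), [3H]DADLE (DOR) and [3H]U69,593 (KOR). Radioligand Kd determined by homologous competition binding with the receptor-specific radioligand. Ki values reported.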

[6] = target: T2, Delta-type opioid receptor; assay: Agonist activity at human delta opioid receptor expressed in CHO cells by [35S]GTPgammaS binding assay relative to DPDPE; assay type: functional, cell-based; summary of the method: as §1
[7] = target: T2, Delta-type opioid receptor; assay: Displacement of [3H]DADLE from human delta opioid receptor expressed in CHO cells; assay type: cell-based
Summary of the method: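 Competition radioligand binding at the human receptors, run at the Psychoactive Drug Screening Program. Radioligand Kd determined by homologous competition binding with the receptor-specific radioligand. Ki values reported.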

[8] = target: T3, Kappa-type opioid receptor; assay: Displacement of [3H]U-69593 from human kappa opioid receptor expressed in CHO cells; assay type: cell-based; summary of the method: as §2
[9] = target: T3, Kappa-type opioid receptor; assay: Agonist activity at human kappa opioid receptor expressed in CHO cells by [35S]GTPgammaS binding assay; assay type: functional, cell-based; summary of the method: as §1
[10] = target: T2, Delta-type opioid receptor; assay: Agonist activity at human delta opioid receptor expressed in CHO cells by [35S]GTPgammaS binding assay; assay type: functional, cell-based; summary of the method: as §1
[11] = target: T3, Kappa-type opioid receptor; assay: Agonist activity at human kappa opioid receptor expressed in CHO cells by [35S]GTPgammaS binding assay relative to U50,488; assay type: functional, cell-based; summary of the method: as §1
[12] = target: T2, Delta-type opioid receptor; assay: Intrinsic activity at human delta opioid receptor expressed in CHO cells by [35S]GTPgammaS binding assay; assay type: functional, cell-based

T1 sequence (P35372 whole entry): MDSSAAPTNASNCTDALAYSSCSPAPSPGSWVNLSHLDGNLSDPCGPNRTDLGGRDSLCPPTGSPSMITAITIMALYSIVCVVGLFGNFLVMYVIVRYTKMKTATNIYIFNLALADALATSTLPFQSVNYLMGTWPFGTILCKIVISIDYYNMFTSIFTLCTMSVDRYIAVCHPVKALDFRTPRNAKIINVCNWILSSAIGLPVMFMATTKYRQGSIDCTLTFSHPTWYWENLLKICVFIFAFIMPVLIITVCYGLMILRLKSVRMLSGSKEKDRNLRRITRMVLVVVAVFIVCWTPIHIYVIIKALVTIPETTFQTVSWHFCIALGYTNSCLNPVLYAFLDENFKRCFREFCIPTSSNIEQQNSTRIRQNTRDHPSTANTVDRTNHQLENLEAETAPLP
T3 sequence (P41145 whole entry): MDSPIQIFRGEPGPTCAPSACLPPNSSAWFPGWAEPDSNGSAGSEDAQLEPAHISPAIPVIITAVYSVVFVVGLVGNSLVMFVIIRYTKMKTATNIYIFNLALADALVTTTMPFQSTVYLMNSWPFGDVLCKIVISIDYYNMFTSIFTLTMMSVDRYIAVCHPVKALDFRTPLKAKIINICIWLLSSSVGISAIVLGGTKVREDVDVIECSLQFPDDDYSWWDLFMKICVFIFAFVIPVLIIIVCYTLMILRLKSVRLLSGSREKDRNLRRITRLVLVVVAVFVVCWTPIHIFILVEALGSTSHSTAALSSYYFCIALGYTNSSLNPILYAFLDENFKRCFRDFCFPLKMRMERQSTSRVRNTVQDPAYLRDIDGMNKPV
T2 sequence (P41143 whole entry): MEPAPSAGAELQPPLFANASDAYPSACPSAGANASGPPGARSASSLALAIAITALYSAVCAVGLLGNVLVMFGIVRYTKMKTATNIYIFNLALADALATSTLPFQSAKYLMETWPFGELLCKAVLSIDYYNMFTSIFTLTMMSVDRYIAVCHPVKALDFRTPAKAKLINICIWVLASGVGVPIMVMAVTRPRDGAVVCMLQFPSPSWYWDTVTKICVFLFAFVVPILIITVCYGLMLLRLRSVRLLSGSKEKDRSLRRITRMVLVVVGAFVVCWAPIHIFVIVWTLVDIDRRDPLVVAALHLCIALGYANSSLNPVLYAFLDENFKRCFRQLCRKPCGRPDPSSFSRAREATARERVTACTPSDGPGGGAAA

Row | SMILES | Emax (Mu-type opioid receptor [1]) | EC50 (Mu-type opioid receptor [2]) | Agonist potency [3] | Ke [4] | Ki (Mu-type opioid receptor [5]) | Emax [6] | Ki [7] | Ki [8] | EC50 [9] | EC50 [10] | Emax [11] | Intrinsic activity [12] | EC50 (Mu-type opioid receptor [2]; cho) | EC50 ([10]; cho)
1 | C[C@H]1CN(CCCc2ccccc2)[C@@H]2C[C@@H](N)C[C@@]1(c1cccc(O)c1)C2 | 44% | 20.6 nM | > 5000 nM | 21.7 nM | – | – | – | – | – | – | – | – | – | –
2 | C[C@@H]1CN(CCCc2ccccc2)[C@H]2C[C@H](N(C)CC3CC3)C[C@]1(c1cccc(O)c1)C2 | 109% | 2.7 nM | – | – | 0.43 nM | 24% | 9.04 nM | 0.92 nM | 40 nM | 10.3 nM | 38% | – | – | –
3 | CCN(C)[C@H]1C[C@H]2C[C@@](c3cccc(O)c3)(C1)[C@H](C)CN2CCCc1ccccc1 | 94% | 60 nM | > 5000 nM | – | – | – | – | – | – | – | – | > 5 µM | – | –
4 | C[C@@H]1CN(CCCc2ccccc2)[C@H]2C[C@H](NCC3CC3)C[C@]1(c1cccc(O)c1)C2 | 52% | 130 nM | – | – | 7.55 nM | – | – | 13.7 nM | – | – | – | – | – | –
5 | CN[C@H]1C[C@H]2C[C@@](c3cccc(O)c3)(C1)[C@H](C)CN2CCCc1ccccc1 | 105% | 15 nM | – | – | 0.371 nM | 101% | 36.2 nM | 20.9 nM | – | 14.8 nM | – | – | – | –
6 | C[C@@H]1CN(CCCc2ccccc2)[C@@H]2CCC[C@]1(c1cccc(O)c1)C2 | – | – | – | – | 1.61 nM | – | 161 nM | 7.79 nM | – | – | – | – | – | –
7 | CCN[C@H]1C[C@H]2C[C@@](c3cccc(O)c3)(C1)[C@H](C)CN2CCCc1ccccc1 | 14% | 33 nM | > 5000 nM | – | 3.35 nM | – | 264 nM | 8.22 nM | – | – | – | – | – | –
8 | CCCN[C@H]1C[C@H]2C[C@@](c3cccc(O)c3)(C1)[C@H](C)CN2CCCc1ccccc1 | 57% | 18 nM | > 5000 nM | – | 1.66 nM | – | 73.8 nM | 1.4 nM | 293 nM | – | 20.7% | – | – | –
9 | C[C@@H]1CN(CCCc2ccccc2)[C@H]2C[C@H](N(C)C)C[C@]1(c1cccc(O)c1)C2 | 104% | 6.5 nM | – | – | 0.28 nM | 55% | 18.4 nM | 9.9 nM | – | 38 nM | – | – | – | –
10 | C[C@@H]1CN(CCCc2ccccc2)[C@H]2C[C@H](N)C[C@]1(c1cccc(O)c1)C2 | 74% | – | – | 10.1 nM | – | 101% | – | – | – | – | – | – | 19.5 nM | 7.5 nM
